From PubChem BioAssay AID588478 (ICCB-Longwood Screening Facility, Harvard Medical School, 2011)
Out of some 330,000 compounds screened, about 1,100 (0.33%) were called active. Many of the other results were omitted from the sample, so actives are more common in it than they were. A number with no mark means an inactive call.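 Rule for the calls: active = mean inhibition over replicate wells above about 20% (limit read from the data); inactive = the rest.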

Biological target: Ubiquitin carboxyl-terminal hydrolase isozyme L5 (Homo sapiens) (UniProt Q9Y5K5)
Assay: proteasome-bound UCH37 DUB activity blockers – biochemical, Ub-AMC cleavage, fluorescence, primary screen (AID 588478);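 note: 0% = compound-free wells with enzyme and 100% = wells lacking proteasome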
Settings: purified proteasome/UCH37, Ub-AMC cleavage fluorescence; hits give high values; concentration not given here
In short: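 Assay system: Proteasome-bound UCH37. Buffer or medium: pH 7.4 Tris-HCl (50 mM) with ovalbumin, ATP-MgCl2, DTT. Incubation: 30 min preincubation with enzyme, 25 min cleavage at room temperature. Measured by: fluorescence, ex 355 nm, em 460 nm. Read-out basis: percent inhibition. Control set: wells without proteasome as full block, compound-free enzyme plus substrate as uninhibited.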

Chain of Ubiquitin carboxyl-terminal hydrolase isozyme L5 (Homo sapiens) (Q9Y5K5 whole entry, looked up): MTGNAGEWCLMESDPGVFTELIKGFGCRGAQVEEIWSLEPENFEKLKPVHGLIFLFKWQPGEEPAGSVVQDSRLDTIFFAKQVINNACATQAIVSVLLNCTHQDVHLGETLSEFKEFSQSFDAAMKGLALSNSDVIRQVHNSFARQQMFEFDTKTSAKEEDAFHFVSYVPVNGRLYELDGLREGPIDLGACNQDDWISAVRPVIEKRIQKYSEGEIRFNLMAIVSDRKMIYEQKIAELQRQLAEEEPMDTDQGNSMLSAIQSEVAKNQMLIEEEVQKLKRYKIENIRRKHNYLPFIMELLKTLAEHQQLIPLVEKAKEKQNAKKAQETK

Row | SMILES | inhibition
1 | COc1ccc(CCNC(=O)CSc2nc(C)nc3c2oc2ccccc23)cc1OC | 1.13%
2 | COc1ccc(Br)cc1C=Nn1c(COc2ccccc2)n[nH]c1=S | 3.72%
3 | O=C1Nc2ccc([N+](=O)[O-])cc2C1=Nc1cccc(CO)c1 | 55.8% (active)
4 | CCOC(=O)c1c(N=CC2=C(O)CC(C)(C)CC2=O)sc(C)c1C | -1.87%
5 | Cc1nn(C)c(C(=O)NN=Cc2cccnc2)c1Cl | 1.1%
6 | C=CCc1c(C)nc(-c2ccccc2)nc1NN=C(C)c1ccc(N)cc1 | 5.32%
7 | CCS(=O)(=O)N1CCCC(C(=O)NCCCN(C)Cc2ccccc2)C1 (stereo not given) | 29% (active)
8 | Cc1nnc(NN=Cc2ccccn2)[nH]c1=O | 1.91%
9 | CCOc1ccc(C=NNC(=O)CN2CCCCC2)cc1OCC | 4.23%
10 | Clc1ccc(-c2csc(NN=Cc3cccnc3)n2)cc1 | 7.34%
11 | O=C(O)C(c1ccccc1)N1C(=O)/C(=C\c2ccc(-c3cccc(Cl)c3)o2)SC1=S (stereo not given) | 37.5% (active)
12 | S=c1[nH]nc(-c2cccc(Cl)c2)n1N=Cc1ccc(-c2ccccc2Br)o1 | 8%
13 | COc1cccc(/C=C/C(=O)OCC(=O)N2CCN(c3ccccc3)CC2)c1 | -11.1%
14 | C#CCOCCOCCOCCNc1nc(N2CCN(C(=O)[C@H](C(C)C)n3cc(CCO)nn3)CC2)nc(N2CCN(C(=O)[C@H]([C@@H](C)CC)n3cc(CCCN=C(N)N)nn3)CC2)n1 | 34.8% (active)
15 | O=C(CN(Cc1ccccc1)S(=O)(=O)c1ccc2c(c1)OCCO2)NN=Cc1cccc(Br)c1 | 0.583%
16 | COc1cc(C=NN(C)C)ccc1OC(=O)c1cccs1 | 0.992%
17 | N#C/C(=C/c1ccc(N2CCOCC2)o1)C(=O)N1CCOCC1 | 33.4% (active)
18 | Cc1cc([N+](=O)[O-])cc(C=Nn2c(C)nc3ccccc3c2=O)c1O | 12.9%
19 | COC(=O)[C@H](Cc1ccccc1)NC(=O)[C@@H]1C[C@H]1[C@@H](NC(=O)OCc1ccccc1)c1ccccc1 | 1.36%
20 | O=C(CCCCO)CCCCCCCCC1NC(CO)C(O)C1O[C@@H]1OC(CO)C(O)C(O)C1O (stereo not given in full) | 1.76%

Row | SMILES | inhibition
21 | COC1=C(N2CCOCC2)C(=O)c2ccccc2C1=O | 33.9% (active)
22 | COc1ccc(CCNC(=O)C2CCN(c3nn4c(=O)cc(C)nc4s3)CC2)cc1OC | 27.9% (active)
23 | CC(OC(=O)c1c(F)cccc1F)C(=O)NCCC1=CCCCC1 (stereo not given) | 29% (active)
24 | Cc1nn(-c2ccccc2)c(Cl)c1C=NO | 1.54%
25 | CC(=O)OC[C@H]1O[C@@H](ON=C[C@@H](C)[C@H](OCc2ccccc2)C(C)C)[C@H](OC(C)=O)[C@@H](OC(C)=O)[C@@H]1OC(C)=O | 1.03%
26 | COC(=O)c1ccc(C=NNC(=O)CNc2cccc(C)c2)cc1 | 1.65%
27 | CC(=NNC(=O)c1ccc2c(c1)OCO2)c1ccc(O)cc1 | 3.15%
28 | CN(Cc1ccccc1)C(=O)c1cccc(C(=O)N(C)Cc2ccccc2)c1 | 0.499%
29 | O=C(NN=Cc1cccnc1)c1cccc(N2CCCC2=O)c1 | 2.39%
30 | COc1nc(Oc2ccc(=O)n(C)n2)nc(N(C)C)n1 | 29.8% (active)
31 | COC(=O)[C@H](C)[C@H]1C[C@]1(C)[C@H](NC(=O)OCc1ccccc1)c1ccccc1 | 31% (active)
32 | COc1cc(C=Nn2c(C)nc3ccccc3c2=O)ccc1O | 12.2%
33 | O=C1C=C(NS(=O)(=O)c2ccccc2)C(=O)c2ccccc21 | 16.2%
34 | COc1ccccc1C=NNc1cc(C)nc2ccc(C)cc12 | -45.9%
35 | CCN(CC)CCn1c2ccc(Cl)cc2c2nc(C)sc21 | 7.52%
36 | O=C(O)c1cc(NN=Cc2ccncc2)ccc1Cl | 14.4%
37 | O=C1c2ccccc2-c2ncnc3c(N4CCOCC4)cc(N4CCOCC4)c1c23 | 17.7%
38 | COc1ccc(C(=O)OCC(=O)Nc2ccc3[nH]c(=O)[nH]c3c2)c(OC)c1OC | 0.187%
39 | CC(CC(C)(C)c1ccccc1)=NNS(=O)(=O)c1ccccc1 | 3.32%
40 | Cc1ccc(C=NNC(=O)CNC(=O)COc2ccccc2)o1 | 6.97%

Row | SMILES | inhibition
41 | CC(=O)Oc1ccc2c(c1)C(=O)c1ccccc1C2=O | 6.5%
42 | CN=C1C=C/C(=N/N=c2\ccn(O)cc2C)C=C1C | 23.6% (active)
43 | COc1ccc(CNC(=O)C2(CC3CC(c4ccccc4)=NO3)CCN(C(=O)c3cccc(O)c3)CC2)cc1 (stereo not given) | 4.4%
44 | N#C/C(=C/c1ccc(N2CCCCC2)o1)C(=O)NCCc1c[nH]c2ccccc12 | 11.5%
45 | C#CCOCCOCCOCCNc1nc(N2CCN(C(=O)[C@H](CCCN=C(N)N)n3cc(C(N)[C@@H](C)CC)nn3)CC2)nc(N2CCN(C(=O)[C@H](CO)n3cc([C@@H](N)C(C)C)nn3)CC2)n1 (stereo not given in full) | 3.95%
46 | Cn1ccc(=Nc2ccc(NC(=O)c3ccc(N=c4ccn(C)c5ccc([N+](=O)[O-])cc45)cc3)cc2)cc1 | 27.5% (active)
47 | CC(=NNc1cc(N2CCOCC2)ncn1)c1ccccc1 | 2.94%
48 | CCCOc1ccc(CNC(=O)C2CCN(c3nn4c(=O)cc(C)nc4s3)CC2)cc1 | 1.32%
49 | Cc1cccc(-c2cc(C(=O)NN=Cc3cccnc3)c3ccccc3n2)c1 | 1.54%
50 | CC(C)(C)c1ccc(OCc2ccc(C(=O)NN=C3CC4CC=CC34)cc2)cc1 (stereo not given) | 2.62%
51 | CCOC(=O)c1cc(C(C)=NOC(=O)c2ccc(C(C)(C)C)cc2)on1 | 4.76%
52 | CC(=NNc1ccccc1)c1c(O)cc(C)oc1=O | 2.24%
53 | CC1(C)CC(=O)CC(=NNC(=O)c2ccc(-c3ccccc3)cc2)C1 | 3.09%
54 | Cc1ccc(C=NNC(=O)CSc2nc3ccccc3c(=O)n2-c2ccccc2)s1 | 4.54%
55 | COc1ccc(S(=O)(=O)NCCCc2ccccc2)cc1 | 4.02%
56 | CN(C)C=Nc1sc2c(c1C#N)CCC2 | 9.38%
57 | COC(=O)c1ccccc1-c1ccc(C=NNC(N)=O)o1 | -17.5%
58 | CCOC(=O)c1c(C)nc(-c2ccccc2)nc1NC(=O)C(C)C | 2.52%
59 | CC(Oc1ccc(Cl)cc1)C(=O)NN=Cc1ccsc1 (stereo not given) | 0.279%
60 | CC(=NNC(=S)NC(C)C)c1ccc(Cl)s1 | 8.08%
